Experimental data from ChEMBL document CHEMBL4000247, “Carbonic anhydrases activation with 3-amino-1H-1,2,4-triazole-1-carboxamides: Discovery of subnanomolar isoform II activators” (Bioorg Med Chem, 2017).

Target: Carbonic anhydrase 2 (Homo sapiens) (UniProt P00918)
Assay: Activation of recombinant human carbonic anhydrase 2 incubated for 15 mins prior to testing by stopped flow CO2 hydrase assay
Method in brief: (§1)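 CO2 hydration followed 5–10 s in stopped-flow instrument; phenol red 0.2 mM read at 557 nm; 10 mM HEPES pH 7.4, 0.1 M NaClO4 for ionic strength; saturated CO2 solutions in water at 25°C as substrate. Activator stocks 10 mM in assay buffer, diluted down to 0.01 nM; enzyme and activator preincubated 15 min at room temperature. Activation constant from competitive steady-state equation.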

How did the KA turn out when `Nc1ncn(C(=O)Nc2ccc(Cc3ccc(NC(=O)n4cnc(N)n4)cc3)cc2)n1` was run?
The KA was 0.05 nM.

For `Nc1ncn(C(=O)NCCCCNC(=O)n2cnc(N)n2)n1`, which KA is on record?
The KA was 91 nM.

For `Nc1ncn(C(=O)NCCCCCCNC(=O)n2cnc(N)n2)n1`, which KA is on record?
The KA was 14.6 nM.

For `Nc1ncn(C(=O)NCCCCCCCCCCCCNC(=O)n2cnc(N)n2)n1`, which KA is on record?
The KA was 79 nM.

How did the KA turn out when `Nc1ncn(C(=O)Nc2ccc(-c3ccc(NC(=O)n4cnc(N)n4)cc3)cc2)n1` was run?
Its KA is 14.1 nM.

With `CC1(C)CC(NC(=O)n2cnc(N)n2)CC(C)(CNC(=O)n2cnc(N)n2)C1` (stereo not drawn) as the compound, how does the KA read?
Its KA is 1570 nM.

Which KA does the source give for `CCCCNC(=O)n1cnc(N)n1` here?
Its KA is 1.7 nM.

How did the KA turn out when `O=C(O)c1ncn(C(=O)NCCCCCCNC(=O)n2cnc(C(=O)O)n2)n1` was run?
The KA was 6700 nM.

`CCCCCCNC(=O)n1cnc(N)n1` was tested. Which KA did it give?
Its KA is 345 nM.

With `COc1cc(-c2ccc(NC(=O)n3cnc(N)n3)c(OC)c2)ccc1NC(=O)n1cnc(N)n1` as the compound, how does the KA read?
Its KA is 1680 nM.

How did the KA turn out when `Cc1ccc(NC(=O)n2cnc(N)n2)cc1NC(=O)n1cnc(N)n1` was run?
Its KA is 826 nM.

How did the KA turn out when `Nc1ncn(C(=O)NCCCCCCCCNC(=O)n2cnc(N)n2)n1` was run?
The KA was 65 nM.

How did the KA turn out when `CCCCCCCCCCCCCCCCCCNC(=O)n1cnc(N)n1` was run?
The KA was 1680 nM.

With `Nc1ncn(C(=O)Nc2ccc(NC(=O)n3cnc(N)n3)cc2)n1` as the compound, how does the KA read?
The KA was 0.12 nM.

Target: Carbonic anhydrase 1 (Homo sapiens) (UniProt P00915)
Sequence (P00915 2-261 limits assumed): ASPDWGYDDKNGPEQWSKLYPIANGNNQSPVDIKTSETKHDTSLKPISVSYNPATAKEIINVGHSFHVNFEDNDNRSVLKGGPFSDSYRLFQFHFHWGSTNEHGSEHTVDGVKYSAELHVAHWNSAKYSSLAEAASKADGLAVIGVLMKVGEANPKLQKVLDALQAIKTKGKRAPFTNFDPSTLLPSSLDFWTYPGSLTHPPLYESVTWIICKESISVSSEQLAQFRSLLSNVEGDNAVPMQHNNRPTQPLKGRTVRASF
Assay: Activation of recombinant human carbonic anhydrase 1 incubated for 15 mins prior to testing by stopped flow CO2 hydrase assay
Method in brief: as §1

With `Nc1ncn(C(=O)Nc2ccc(Cc3ccc(NC(=O)n4cnc(N)n4)cc3)cc2)n1` as the compound, how does the KA read?
The KA was 0.94 nM.

How did the KA turn out when `Nc1ncn(C(=O)NCCCCNC(=O)n2cnc(N)n2)n1` was run?
The KA was 74 nM.

Which KA does the source give for `Nc1ncn(C(=O)NCCCCCCNC(=O)n2cnc(N)n2)n1` here?
Its KA is 42 nM.

With `Nc1ncn(C(=O)NCCCCCCCCCCCCNC(=O)n2cnc(N)n2)n1` as the compound, how does the KA read?
The KA was 982 nM.

For `Nc1ncn(C(=O)Nc2ccc(-c3ccc(NC(=O)n4cnc(N)n4)cc3)cc2)n1`, which KA is on record?
The KA was 0.81 nM.

Which KA does the source give for `CC1(C)CC(NC(=O)n2cnc(N)n2)CC(C)(CNC(=O)n2cnc(N)n2)C1` (stereo not drawn) here?
The KA was 993 nM.

`CCCCNC(=O)n1cnc(N)n1` was tested. Which KA did it give?
The KA was 6.1 nM.

Which KA does the source give for `O=C(O)c1ncn(C(=O)NCCCCCCNC(=O)n2cnc(C(=O)O)n2)n1` here?
Its KA is 13.7 nM.

With `CCCCCCNC(=O)n1cnc(N)n1` as the compound, how does the KA read?
The KA was 123 nM.

Which KA does the source give for `COc1cc(-c2ccc(NC(=O)n3cnc(N)n3)c(OC)c2)ccc1NC(=O)n1cnc(N)n1` here?
Its KA is 637 nM.

For `Cc1ccc(NC(=O)n2cnc(N)n2)cc1NC(=O)n1cnc(N)n1`, which KA is on record?
The KA was 4.2 nM.

`Nc1ncn(C(=O)NCCCCCCCCNC(=O)n2cnc(N)n2)n1` was tested. Which KA did it give?
The KA was 11.1 nM.

How did the KA turn out when `CCCCCCCCCCCCCCCCCCNC(=O)n1cnc(N)n1` was run?
The KA was 987 nM.

With `Nc1ncn(C(=O)Nc2ccc(NC(=O)n3cnc(N)n3)cc2)n1` as the compound, how does the KA read?
The KA was 65 nM.
